From PubChem
TRPC4 PAM – allosteric potentiators of mouse TRPC4 channel; Q9QUQ5; HEK293 TRPC4beta/mu-opioid, DAMGO EC20, Fluo-4 Ca2+ flux; stronger effect = higher value; B-score at 10 µM; actives 0.42% (n = 310,000); AID 2227;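 active = B-score of calcium response area above 5 SD of library B-scores, with initial fluorescence ratio within 5 SD of library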;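 note: B-score of integrated fluorescence ratio over time as area under calcium response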
TRPC4 agonist – activators of mouse TRPC4 channel; B-score at 10 µM; HEK293 TRPC4beta/mu-opioid, Fluo4 calcium fluorescence; stronger effect = higher value; actives 0.49% (n = 310,000);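 active = B-score above 5 SD of library B-scores, and initial fluorescence ratio not above library mean plus 5 SD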;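 note: positive B-score marks a calcium rise read as TRPC4 activation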
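Technique: kinetic Fluo4 calcium fluorescence; Test system: TRPC4beta and mu-opioid receptor HEK293 stable cells; Measure: B-scored integrated calcium fluorescence ratio; Benchmarks: low control buffer alone, high control maximal DAMGO; Schedule: 45 min room-temperature Fluo4 loading, 110 s read.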
TRPC6 inhibitor – inhibitors of mouse TRPC6 channel. Q61143. actives 1.1% (n = 310,000). B-score at 10 µM. HEK293-TRPC6, membrane potential dye, ACh-evoked depolarization; stronger effect = lower value;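 active = B-score under library mean minus 3 SD, initial fluorescence not abnormally high, positive integrated signal ratio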;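 note: B-score derived from integrated fluorescence ratio over the kinetic read; more negative B-score means stronger inhibition of depolarization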
Target sequence (Q61143 whole entry, looked up): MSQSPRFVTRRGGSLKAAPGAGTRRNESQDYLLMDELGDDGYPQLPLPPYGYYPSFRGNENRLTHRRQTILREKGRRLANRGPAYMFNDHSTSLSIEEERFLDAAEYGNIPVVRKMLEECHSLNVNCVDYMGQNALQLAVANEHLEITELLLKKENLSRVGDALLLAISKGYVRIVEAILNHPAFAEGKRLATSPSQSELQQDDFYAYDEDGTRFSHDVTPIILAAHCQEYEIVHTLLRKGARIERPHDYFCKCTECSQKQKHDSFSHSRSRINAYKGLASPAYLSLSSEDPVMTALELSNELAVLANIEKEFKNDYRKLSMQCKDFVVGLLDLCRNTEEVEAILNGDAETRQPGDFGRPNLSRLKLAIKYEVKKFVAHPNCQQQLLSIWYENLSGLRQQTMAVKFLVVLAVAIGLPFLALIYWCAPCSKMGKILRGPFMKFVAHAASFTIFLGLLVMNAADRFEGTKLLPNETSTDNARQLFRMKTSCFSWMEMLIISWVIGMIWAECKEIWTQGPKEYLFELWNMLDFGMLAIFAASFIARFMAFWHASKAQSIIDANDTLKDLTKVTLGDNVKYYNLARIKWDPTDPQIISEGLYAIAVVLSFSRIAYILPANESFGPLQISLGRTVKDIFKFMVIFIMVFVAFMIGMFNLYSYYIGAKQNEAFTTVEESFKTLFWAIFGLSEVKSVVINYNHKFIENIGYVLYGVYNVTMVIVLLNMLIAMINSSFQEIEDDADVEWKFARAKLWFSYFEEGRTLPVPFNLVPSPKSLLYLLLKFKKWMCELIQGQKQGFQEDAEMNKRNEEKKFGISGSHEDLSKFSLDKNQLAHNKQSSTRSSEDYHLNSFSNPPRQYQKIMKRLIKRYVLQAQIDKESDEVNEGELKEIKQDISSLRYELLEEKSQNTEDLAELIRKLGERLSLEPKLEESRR
TRPC6 act – activates the mouse TRPC6 cation channel; actives 0.13% (n = 310,000); B-score at 10 µM; AID 2550; HEK293-TRPC6 membrane potential dye fluorescence; stronger effect = higher value; Q61143;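 active = B-score of the integrated fluorescence ratio above library mean plus 3 SD, and starting fluorescence ratio within library mean plus 5 SD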;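 note: higher score means more depolarization so channel activation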
TRPC4 inh – blocks the mouse TRPC4 cation channel; actives 0.39% (n = 300,000); HEK293 TRPC4beta/mu-opioid, DAMGO-evoked Fluo4 calcium flux; stronger effect = lower value; AID 2247; B-score at 10 µM; Q9QUQ5;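 active = B-score over 3 SD under the library average, no early fluorescence shift, positive overall ratio signal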
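Material: HEK293 cells with stable TRPC4beta plus mu-opioid receptor expression / Probe or stimulus: DAMGO in two steps, submaximal then maximal / Compound: single concentration per test compound / Technique: kinetic Fluo4 fluorescence imaging of calcium influx / Read-out: per-well B score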
TRPC4 sel inh 2 – second selectivity test of TRPC6 inhibitors: effect on mouse TRPC4; inhibition, % at 10 µM; actives 42% (n = 920); HEK293 TRPC4/MOR, membrane potential dye fluorescence; channel activated by saturating DAMGO dose; shares compounds with TRPC6 inhibitor; AID 2776;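 active = compounds whose fluorescence signal differed from control wells by over 3 SD, either direction, in both duplicate plates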
TRPC4 spec – selectivity of TRPC6 inhibitors: effect on mouse TRPC4; AID 2777; activity change, negative = inhibition, % at 10 µM; shares compounds with TRPC6 inhibitor; actives 61% (n = 920); HEK293 TRPC4/mu-opioid, membrane potential fluorescence;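 active = rise or fall in signal beyond 3 SD of buffer-only wells in both replicate plates, either sign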;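 note: integrated kinetic ratio of fluorescence range over baseline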
HEK293 MPD ctr 2-1 – parental HEK293 nonspecific activity of TRPC6 inhibitors, second screen | parental HEK293 membrane potential dye fluorescence; maximal acetylcholine challenge after compound addition | actives 31% (n = 920) | shares compounds with TRPC6 inhibitor | signal change vs control, % at 10 µM;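 active = membrane potential signal moving either way by over 3 SD of the maximum-effect control, in both duplicate plates, meaning non-specific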
HEK293 MPD ctr-1 – checks TRPC6 inhibitor effects in parental HEK293 cells; membrane potential signal change, % at 10 µM; shares compounds with TRPC6 inhibitor; AID 2780; actives 60% (n = 920); parental HEK293 membrane potential dye fluorescence;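 active = membrane potential signal shifting up or down by more than 3 SD of buffer-only wells, on both duplicate plates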
HEK293 MPD ctr-2 – parental HEK293 nonspecific activity of TRPC6 modulators. shares compounds with TRPC6 inhibitor. membrane potential dye fluorescence. membrane potential signal change, % at 10 µM. actives 51% (n = 2,400). AID 488924;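 active = membrane potential signal moves up or down beyond 5 SD from buffer-only wells, on both duplicate plates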
HEK293 MPD ctr 2-2 – second check of TRPC6 modulator effects in parental HEK293 cells | shares compounds with TRPC6 inhibitor | membrane potential dye fluorescence; after compound, maximal acetylcholine stimulation | inhibition, % at 10 µM | actives 14% (n = 2,400) | AID 488926;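 active = membrane potential signal drops by more than 5 SD from the mean control signal, in both duplicate plates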;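 note: plate controls were acetylcholine ECmax control wells for no effect and buffer only wells for full effect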
TRPC4 ctr mod – selectivity of TRPC6 modulators against mouse TRPC4; HEK293 TRPC4/mu-opioid, membrane potential fluorescence; shares compounds with TRPC6 inhibitor; actives 69% (n = 2,400); percent change from control (negative = decrease, positive = increase), % at 10 µM; AID 488927;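 active = membrane potential signal moved up or down beyond 5 SD of buffer control wells, in both duplicate plates, actives on both sides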;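 note: plate controls were assay buffer wells for no effect and DAMGO maximal-effect wells for full effect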
TRPC4 ctr inh 2 – mouse TRPC4 off-target activity of TRPC6 modulators, second screen; shares compounds with TRPC6 inhibitor; HEK293 TRPC4/mu-opioid, membrane potential dye fluorescence; stimulated with maximal-effect DAMGO; inhibition, % at 10 µM; actives 55% (n = 2,400); AID 488928;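 active = drop in membrane potential signal beyond 5 SD of the control wells in both duplicate plates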;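 note: TRPC4 counter screen for TRPC6 hits run under conditions tuned for TRPC6 not TRPC4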
TRPC6 block conf – confirmation of mouse TRPC6 inhibitors; HEK293-TRPC6, membrane potential dye, ACh-evoked depolarization; shares compounds with TRPC6 inhibitor; actives 43% (n = 3,300); inhibition, % at 10 µM;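 active = fluorescence ratio falls more than 5 SD below the full-stimulation control mean, in both duplicate runs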;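 note: integrated fluorescence ratio of peak minus minimum over baseline after agonist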
TRPC6 act confirm – confirmation of mouse TRPC6 activators. shares compounds with TRPC6 inhibitor. HEK293-TRPC6 membrane potential dye fluorescence, FDSS. activation, % at 10 µM. actives 11% (n = 2,800);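 active = ratio signal rise beyond 5 SD above unstimulated control wells' mean, seen in both duplicate runs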;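 note: plate controls were buffer EC0 wells for no effect and acetylcholine ECmax response for full effect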
An asterisk follows results filed as active; i = inactive; · = not tested or not shown. Hits are enriched below; roughly 2.3% of the tested compounds scored in any of these assays.

SMILES	TRPC4 PAM	TRPC4 agonist	TRPC6 inhibitor	TRPC6 act	TRPC4 inh	HEK293 MPD ctr-2	HEK293 MPD ctr 2-2	TRPC4 ctr mod	TRPC4 ctr inh 2	TRPC6 block conf	TRPC6 act confirm	others
CSc1ccccc1OCc1cc(C(=O)N2CCc3[nH]cnc3C2c2ccccn2)no1 (stereo not given)	i	i	i	i	i	·	·	·	·	·	·
Cc1ccc(C(=O)Nc2c(-c3cccs3)nc3cc(C)ccn23)cc1	i	i	i	i	i	·	·	·	·	·	·
C=CCn1c(SCC2CCCCO2)nc2sc(CC)cc2c1=O (stereo not given)	i	i	i	i	i	·	·	·	·	·	·
O=C1OCCC1Sc1nnc(-c2ccc(F)cc2)n1Cc1ccccc1 (stereo not given)	i	i	i	i	i	·	·	·	·	·	·
O=C(NCC1CCCO1)C1c2ccccc2C(=O)N1C1CCCCCCC1 (stereo not given)	i	i	i	i	i	·	·	·	·	·	·
Cc1onc(NC(=O)NC(=O)c2c(Cl)cccc2Cl)c1Br	i	i	i	i	i	·	·	·	·	·	·
O=C1CCC(c2ccccc2)(C2CCN(Cc3ccccc3)CC2)C(=O)N1 (stereo not given)	i	i	-6.29*	i	i	95.5%*	84.5%*	20.5%*	35.0%*	74.5%*	·
Cc1ccc(C)n1-c1ccc(C(=O)NC2CCN(Cc3ccccc3)CC2)cc1	i	i	-5.09*	i	i	i	i	i	36.0%*	i	i
Cc1cccc(C)c1OCCNC(=O)c1ccc2ccccc2n1	i	i	-13.4*	12.5*	i	149.5%*	i	i	44.0%*	91.0%*	77.5%*
CCN(CCO)Cc1cc(=O)oc2cc3c(cc12)CCC3	i	i	i	i	i	·	·	·	·	·	·
COc1ccc(N2CC(NC(=O)c3ccc4ccccc4c3)CC2=O)cc1OC (stereo not given)	i	i	i	i	i	·	·	·	·	·	·
C=C(C)c1cccc(C(C)(C)NC(=O)N2CCC(C(N)=O)CC2)c1	i	i	i	i	i	·	·	·	·	·	·
CCN(CC)CCn1c(NC(=O)c2ccccc2O)nc2ccccc21	i	i	-11.6*	i	i	·	·	·	·	88.2%*	i	TRPC4 sel inh 2=19.5%*;TRPC4 spec=-26.2%*;HEK293 MPD ctr 2-1=3.5%*;HEK293 MPD ctr-1=-336.0%*
CCOC(=O)c1[nH]c2ccc(F)cc2c1NC(=O)CN1CCN(C/C=C/c2ccccc2)CC1	i	i	-11.8*	i	i	·	·	·	·	87.9%*	i	TRPC4 sel inh 2=40.0%*;TRPC4 spec=-20.9%*;HEK293 MPD ctr 2-1=i;HEK293 MPD ctr-1=-246.5%*
N#Cc1nc(/C=C/c2ccccc2)oc1NCCCN1CCOCC1	i	i	-7.12*	i	i	·	·	·	·	i	i	TRPC4 sel inh 2=i;TRPC4 spec=i;HEK293 MPD ctr 2-1=i;HEK293 MPD ctr-1=i
CC(=O)Oc1c(/C=C(\C#N)C(N)=O)[nH]c2ccccc12	i	i	i	27*	i	657.0%*	i	169.5%*	i	i	170.0%*
CCOC(=O)C1(Cc2cccc(OC)c2)CCN(Cc2ccc(OC)c(OC)c2)CC1	i	i	i	i	i	·	·	·	·	·	·
COc1ccc2nc(C)cc(Nc3ccc(N4CCOCC4)cc3)c2c1	i	i	i	i	i	·	·	·	·	·	·
CCOC(=O)c1nnn2c1nc(N1CCN(C)CC1)c1ccccc12	i	i	-8.43*	i	i	-238.5%*	73.5%*	-42.0%*	53.0%*	61.0%*	i
CC1CCc2c(sc3nc(CSc4nnnn4C)[nH]c(=O)c23)C1 (stereo not given)	i	i	i	i	i	·	·	·	·	·	·
CCN(CC)c1ccc(NC(=O)C2CCCC2)cc1	i	i	-5.77*	i	i	i	i	i	i	i	i
COc1ccc(NC(=O)CN(C)C(=O)c2cc(C)on2)cc1	i	i	-5.72*	i	i	i	i	i	i	i	i
CCC(C)N(CCNC(=O)CC1Oc2ccccc2NC1=O)C1CCCCC1 (stereo not given)	i	i	-8.02*	i	i	·	·	·	·	59.6%*	·	TRPC4 sel inh 2=i;TRPC4 spec=19.0%*;HEK293 MPD ctr 2-1=i;HEK293 MPD ctr-1=11.4%*
CN1CCS/C1=C/C=C1/SC(=S)N(Cc2ccccc2)C1=O	i	i	i	19.1*	i	277.5%*	i	49.0%*	i	i	112.5%*
O=C(CSc1nnc(-c2cccs2)n1CC1CCCO1)N1CCCC1 (stereo not given)	i	i	i	i	i	·	·	·	·	·	·
CCc1c(C)nc2nc(SCc3ccccc3)[nH]n2c1=O	i	i	i	i	i	·	·	·	·	·	·
COc1ccc2nc(NCc3ccccc3)[nH]c2c1	i	i	-5.25*	i	-7*	i	i	i	90.5%*	i	i
O=C(O)c1cc(NN=C2c3ccccc3-c3ccccc32)ccc1Cl	i	i	-5.41*	i	-8*	i	i	-11.5%*	59.0%*	61.0%*	·
CCC(=O)N/N=C/c1ccc(-c2ccc([N+](=O)[O-])cc2)o1	i	i	i	i	i	·	·	·	·	·	·
